Measured values: ChEMBL document CHEMBL4266009, “One Step Beyond: Design of Substrates Spanning Primed Positions of Zika Virus NS2B-NS3 Protease” (ACS Med Chem Lett, 2018)
Values belong to the molecule of their own block, whether it stands above or below them. Active and inactive are the calls of the source. The calls are words filed in the database; no cut-off is given here. Non-standard residues stand in square brackets, D forms with d. Residues, ends and D or L forms follow the SMILES beside them. Tyr(3-NO2) = N[C@@H](Cc1ccc(O)c([N+](=O)[O-])c1)C(=O)O; 2Abz = Nc1ccccc1C(=O)O

Experiments:
[1] = tested on: Zika virus; test: Substrate activity at recombinant ZIKV NS3 pro domain fused NS2B protease assessed as ratio of Kcat to Km in Tris-CHAPS-glycerol buffer at pH 7.4 after 30 mins
How it was run: (§1)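 Continuous fluorescence assay (Ex 320, Em 450 nm) in 10 mM Tris-HCl pH 7.4, 20% glycerol, 1 mM CHAPS at 37 °C; substrate (1.0×10-7 to 4×10^-5 M final) added to 1.64×10^-8 M NS2BLNNS3pro. Initial rates from linear portions, inner-filter corrected; KM and kcat from double-reciprocal Michaelis-Menten plots; triplicate, SD ≤20%.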

[2] = tested on: Zika virus; test: Substrate activity at recombinant ZIKV NS3 pro domain fused NS2B protease at pH 7.4 after 30 mins by fluorescence assay
How it was run: (§2)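 pH profile: NS2BLNNS3pro 1.64×10^-8 M with substrate 2.44×10^-5 M in citrate (pH 3.0), acetate (4.0, 5.0), MES (6.0), MOPS (7.0), Tris (7.4, 10.0) or HEPES (8.0); fluorescence increase followed at 37 °C over 30 min.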

[3] = Selectivity ratio of substrate activity at recombinant ZIKV NS3 pro domain fused NS2B protease to substrate activity at West Nile virus protease
[4] = tested on: Zika virus; test: Substrate activity at recombinant ZIKV NS3 pro domain fused NS2B protease assessed as Km in Tris-CHAPS-glycerol buffer at pH 7.4 after 30 mins; how it was run: as §1
[5] = tested on: Zika virus; test: Substrate activity at recombinant ZIKV NS3 pro domain fused NS2B protease assessed as Kcat in PBS at pH 7.4 after 30 mins
How it was run: (§3)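 Kinetic constants determined in PBS pH 7.4 with the recombinant NS2BLNNS3pro; cleavage followed by ABZ fluorescence (Ex 320, Em 450 nm) at 37 °C; initial rates fitted and KM, kcat obtained from double-reciprocal Michaelis-Menten plots.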

[6] = tested on: Zika virus; test: Substrate activity at recombinant ZIKV NS3 pro domain fused NS2B protease assessed as ratio of Kcat to Km in PBS at pH 7.4 after 30 mins; how it was run: as §3
[7] = tested on: Zika virus; test: Substrate activity at recombinant ZIKV NS3 pro domain fused NS2B protease at pH 8 to 10 after 30 mins by fluorescence assay; how it was run: as §2
[8] = tested on: Zika virus; test: Substrate activity at recombinant ZIKV NS3 pro domain fused NS2B protease assessed as Km in PBS at pH 7.4 after 30 mins; how it was run: as §3
[9] = tested on: Zika virus; test: Substrate activity at recombinant ZIKV NS3 pro domain fused NS2B protease at pH 3 to 6 after 30 mins by fluorescence assay; how it was run: as §2
[10] = tested on: Zika virus; test: Substrate activity at recombinant ZIKV NS3 pro domain fused NS2B protease assessed as Kcat in Tris-CHAPS-glycerol buffer at pH 7.4 after 30 mins; how it was run: as §1
[11] = tested on: Zika virus; test: Substrate activity at recombinant ZIKV NS3 pro domain fused NS2B protease by HPLC method
[12] = tested on: Zika virus; test: Substrate activity at 6.86x10'-6M of recombinant ZIKV NS3 pro domain fused NS2B protease; conditions: in the assay text read “6.86x10'-10M” for “6.86x10'-6M”
How it was run: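 Limit of detection: decreasing amounts of recombinant NS2BLNNS3pro titrated against substrate at 2.44 × 10^-5 M in PBS pH 7.4, 37 °C, 30 min; fluorescence read at 450 nm (Ex 320 nm); detection limit from fluorescence increase versus enzyme concentration; triplicate.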

[13] = tested on: Zika virus; test: Substrate activity at recombinant ZIKV NS3 pro domain fused NS2B protease at pH 7.4

kcat/Km [1]: 1.1 ×10⁶ /M/s
SMILES: CC(=O)N[C@H](CCCNC(=N)N)C(=O)N[C@@H](CCCCN)C(=O)N[C@@H](CCCN)C(=O)N[C@@H](CCCNC(=N)N)C(=O)Nc1ccc2c(CC(N)=O)cc(=O)oc2c1

Activity [2]: Active
SMILES: CC(C)[C@H](NC(=O)c1ccccc1N)C(=O)N[C@@H](CCCCN)C(=O)N[C@@H](CCCCN)C(=O)N[C@@H](CCCNC(=N)N)C(=O)N[C@@H](C)C(=O)N[C@@H](C)C(=O)N[C@@H](CC(=O)O)C(=O)N[C@@H](Cc1ccc(O)c([N+](=O)[O-])c1)C(N)=O (H-[2Abz]VKKRAAD[Tyr(3-NO2)]-NH2)

Ratio [3]: 200
Km [4]: 1.23 µM
kcat [5]: 16.3 s⁻¹
kcat/Km [6]: 2.32 ×10⁶ /M/s
Activity [7]: Active
kcat/Km [1]: 1.26 ×10⁸ /M/s
Km [8]: 6.97 µM
Activity [9]: inactive
Activity [2]: Active
kcat [10]: 151 s⁻¹
Activity [11]: Active
Activity [12]: Active
Activity [13]: Active
SMILES: CC(C)[C@H](NC(=O)c1ccccc1N)C(=O)N[C@@H](CCCCN)C(=O)N[C@@H](CCCCN)C(=O)N[C@@H](CCCNC(=N)N)C(=O)N[C@@H](C)C(=O)N[C@@H](C)C(=O)N[C@@H](Cc1c[nH]c2ccccc12)C(=O)N[C@@H](Cc1ccc(O)c([N+](=O)[O-])c1)C(N)=O (H-[2Abz]VKKRAAW[Tyr(3-NO2)]-NH2)

Activity [2]: Active
SMILES: CC(C)[C@H](NC(=O)c1ccccc1N)C(=O)N[C@@H](CCCCN)C(=O)N[C@@H](CCCCN)C(=O)N[C@@H](CCCNC(=N)N)C(=O)N[C@@H](C)C(=O)N[C@@H](C)C(=O)N[C@@H](CCC(=O)O)C(=O)N[C@@H](Cc1ccc(O)c([N+](=O)[O-])c1)C(N)=O (H-[2Abz]VKKRAAE[Tyr(3-NO2)]-NH2)
